Assay results reported in ChEMBL document CHEMBL1781970, “Synthesis and antiproliferative evaluation of 23-hydroxybetulinic acid derivatives” (Eur J Med Chem, 2011).

Columns and labels:
Type in all cases: functional, cell-based
[1] = test system: B16; assay: Antiproliferative activity against mouse B16 cells after 72 hrs by MTT assay; details: B16, 72 h
Procedure, shortened: (§1)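 Cells grown in RPMI 1640 with 10% FBS and 1% penicillin-streptomycin at 37 °C, 5% CO2, then seeded overnight in 96-well plates. Test compounds were dissolved in DMSO (doxorubicin control in PBS) and given at various concentrations for 72 h at 37 °C. MTT (5 mg/mL in PBS) was added for 4 h and OD read at 570 nm. IC50 was taken from dose-response curves; mean ± SD, ≥3 independent experiments.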

[2] = test system: HeLa; assay: Antiproliferative activity against human HeLa cells after 72 hrs by MTT assay; procedure, shortened: as §1
[3] = test system: MCF7; assay: Antiproliferative activity against human MCF7 cells after 72 hrs by MTT assay; details: MCF7, 72 h; procedure, shortened: as §1
[4] = test system: HepG2; assay: Antiproliferative activity against human HepG2 cells after 72 hrs by MTT assay; details: HepG2, 72 h; procedure, shortened: as §1
[5] = test system: A-375; assay: Antiproliferative activity against human A375 cells after 72 hrs by MTT assay; details: A-375, 72 h; procedure, shortened: as §1

SMILES	IC50 [1] [µM]	IC50 [2] [µM]	IC50 [3] [µM]	IC50 [4] [µM]	IC50 [5] [µM]
C=C(C)[C@@H]1CC[C@]2(C(=O)NCCCCn3nnc(-c4ccccn4)n3)CC[C@]3(C)[C@H](CC[C@@H]4[C@@]5(C)CC[C@H](O)[C@@](C)(CO)[C@@H]5CC[C@]43C)[C@@H]12	66.9	46.3	17.7	48.3	30.6
C=CCN(CC=C)C(=O)[C@]12CC[C@@H](C(=C)C)[C@@H]1[C@H]1CC[C@@H]3[C@@]4(C)CC[C@H](O)[C@@](C)(CO)[C@@H]4CC[C@@]3(C)[C@]1(C)CC2	60.4	59	17.7	59.8	17.2
C=C(C)[C@@H]1CC[C@]2(C(=O)N3CCCCC3)CC[C@]3(C)[C@H](CC[C@@H]4[C@@]5(C)CC[C@H](O)[C@@](C)(CO)[C@@H]5CC[C@]43C)[C@@H]12	43.7	66.5	16.6	68.6	17.9
C=C(CO)[C@@H]1CC[C@]2(C(=O)OCC3CCCO3)CC[C@]3(C)[C@H](CC[C@@H]4[C@@]5(C)CC[C@H](O)[C@@](C)(CO)[C@@H]5CC[C@]43C)[C@@H]12 (stereo not given in full)	64.3	79.4	76.3	81.2	70.4
C=C(C)[C@@H]1CC[C@]2(C(=O)N3CCC[C@H]3C(=O)N[C@@H](CCSC)C(=O)OC)CC[C@]3(C)[C@H](CC[C@@H]4[C@@]5(C)CC[C@H](O)[C@@](C)(CO)[C@@H]5CC[C@]43C)[C@@H]12	20.7	41.3	19.8	40.5	30.1
C=C(C)[C@@H]1CC[C@]2(C(=O)NCC(=O)N[C@@H](Cc3c[nH]c4ccccc34)C(=O)O)CC[C@]3(C)[C@H](CC[C@@H]4[C@@]5(C)CC[C@H](O)[C@@](C)(CO)[C@@H]5CC[C@]43C)[C@@H]12	> 100	> 100	> 100	> 100	> 100
C=C(C)[C@@H]1CC[C@]2(C(=O)NCCNC(=O)CCC(=O)O)CC[C@]3(C)[C@H](CC[C@@H]4[C@@]5(C)CC[C@H](OC(C)=O)[C@@](C)(COC(C)=O)[C@@H]5CC[C@]43C)[C@@H]12	82.6	72.9	51	76.1	59.5
C=C(C)[C@@H]1CC[C@]2(C(=O)O)CC[C@]3(C)[C@H](CC[C@@H]4[C@@]5(C)CC[C@H](O)[C@@](C)(CO)[C@@H]5CC[C@]43C)[C@@H]12	18.7	46.2	46.6	41.4	42

Second part, the compound after the results:

IC50 [1] [µM]	IC50 [2] [µM]	IC50 [3] [µM]	IC50 [4] [µM]	IC50 [5] [µM]	SMILES
65.1	> 100	84.7	> 100	89.3	C=C(C)[C@@H]1CC[C@]2(C(=O)N[C@@H](CCSC)C(=O)N[C@@H](CCSC)C(=O)O)CC[C@]3(C)[C@H](CC[C@@H]4[C@@]5(C)CC[C@H](O)[C@@](C)(CO)[C@@H]5CC[C@]43C)[C@@H]12
> 100	69.2	> 100	66.3	> 100	C=C(C)[C@@H]1CC[C@]2(C(=O)N3CCCCC3)CC[C@]3(C)[C@H](CC[C@@H]4[C@@]5(C)CC[C@H](OC(C)=O)[C@@](C)(COC(C)=O)[C@@H]5CC[C@]43C)[C@@H]12
45.9	> 100	34.3	59.2	34.2	C=C(C)[C@@H]1CC[C@]2(C(=O)OCCN3CCOCC3)CC[C@]3(C)[C@H](CC[C@@H]4[C@@]5(C)CC[C@H](O)[C@@](C)(CO)[C@@H]5CC[C@]43C)[C@@H]12
19.1	44.4	36	38	55.7	C=C(C)[C@@H]1CC[C@]2(C(=O)OC/C=C/CO)CC[C@]3(C)[C@H](CC[C@@H]4[C@@]5(C)CC[C@H](O)[C@@](C)(CO)[C@@H]5CC[C@]43C)[C@@H]12
87.3	95.6	> 100	72.2	> 100	C=C(C)[C@@H]1CC[C@]2(C(=O)N3CCC[C@H]3C(=O)O)CC[C@]3(C)[C@H](CC[C@@H]4[C@@]5(C)CC[C@H](O)[C@@](C)(CO)[C@@H]5CC[C@]43C)[C@@H]12
20.4	44.4	66.1	23.1	26.8	C=C(C)[C@@H]1CC[C@]2(C(=O)N[C@@H](CCSC)C(=O)N[C@@H](CCSC)C(=O)OC)CC[C@]3(C)[C@H](CC[C@@H]4[C@@]5(C)CC[C@H](O)[C@@](C)(CO)[C@@H]5CC[C@]43C)[C@@H]12
44.4	66.3	> 100	46.8	> 100	C=C(C)[C@@H]1CC[C@]2(C(=O)NCC(=O)N[C@@H](Cc3c[nH]c4ccccc34)C(=O)OC)CC[C@]3(C)[C@H](CC[C@@H]4[C@@]5(C)CC[C@H](O)[C@@](C)(CO)[C@@H]5CC[C@]43C)[C@@H]12
> 100	> 100	> 100	> 100	> 100	C=C(C)[C@@H]1CC[C@]2(C(=O)NCC(=O)N3CCC[C@H]3C(=O)O)CC[C@]3(C)[C@H](CC[C@@H]4[C@@]5(C)CC[C@H](O)[C@@](C)(CO)[C@@H]5CC[C@]43C)[C@@H]12
76.5	81.1	41.3	91.7	66.5	C=C(C)[C@@H]1CC[C@]2(C(=O)N3CCC[C@H]3C(=O)N[C@@H](CCSC)C(=O)O)CC[C@]3(C)[C@H](CC[C@@H]4[C@@]5(C)CC[C@H](O)[C@@](C)(CO)[C@@H]5CC[C@]43C)[C@@H]12
